# Measurements as given in ChEMBL document CHEMBL4831496, “Noncovalent EGFR T790M/L858R inhibitors based on diphenylpyrimidine scaffold: Design, synthesis, and bioactivity evaluation for the treatment of NSCLC” (Eur J Med Chem, 2021).
# Active and inactive are the calls of the source. The rule behind the calls is not given here.
# Legend:
# [1] = biological target: Epidermal growth factor receptor (Homo sapiens, UniProt P00533); assay: Inhibition of wild type EGFR (unknown origin) measured after 60 mins by ADP-Glo kinase based luminescence assay
# NCI-H1975 [2] = assay: Antiproliferative activity against human NCI-H1975 cells harboring EGFR L858R/T790M mutant assessed as reduction in cell viability incubated for 72 hrs by CCK8 assay; assay type: functional, cell-based; conditions: NCI-H1975, 72 h
# Procedure, shortened: (§1)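 Cells kept as monolayers at 37 °C, 5% CO2, seeded 3000-4000/well for 12 h, then exposed to compounds for 72 h. CCK-8 added for 1-2 h at 37 °C, absorbance read at 450 nm. Each dose run in triplicate, experiment repeated at least three times. IC50 taken from dose-response curves.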
# A-431 = assay: Cytotoxicity against human A-431 cells harboring wild type EGFR assessed as reduction in cell viability incubated for 72 hrs by CCK8 assay; assay type: cell-based; conditions: A-431, 72 h; procedure, shortened: as §1
# A549 = assay: Antiproliferative activity against human A549 cells harboring KRAS G12S mutant assessed as reduction in cell viability incubated for 72 hrs by CCK8 assay; assay type: functional, cell-based; conditions: A549, 72 h; procedure, shortened: as §1
# [3] = Cytotoxicity against human HBE cells assessed as reduction in cell viability incubated for 72 hrs by CCK8 assay; assay type: cell-based; procedure, shortened: as §1
# ASPC1 = assay: Antiproliferative activity against human ASPC1 cells assessed as reduction in cell viability incubated for 72 hrs by CCK8 assay; assay type: functional, cell-based; conditions: ASPC1, 72 h; procedure, shortened: as §1
# NCI-H23 = assay: Antiproliferative activity against human NCI-H23 cells harboring KRAS mutant assessed as reduction in cell viability incubated for 72 hrs by CCK8 assay; assay type: functional, cell-based; conditions: NCI-H23, 72 h; procedure, shortened: as §1
# L02 = assay: Antiproliferative activity against human L02 cells assessed as reduction in cell viability incubated for 72 hrs by CCK8 assay; assay type: cell-based; conditions: L02, 72 h
# NCI-H1975 [4] = assay: Antimigratory activity against human NCI-H1975 cells assessed as narrowing of scratch width at 0.5 to 2 uM incubated for 24 to 48 hrs by scratch wound healing assay based fluorescence microscopic analysis; assay type: functional, cell-based; conditions: dose 0.5-2 µM, time 24-48 hrs
# Procedure, shortened: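 H1975 monolayers cultured 48 h at 37 °C, then scratched and washed with PBS. Cells treated at […] and imaged by fluorescence microscope at 0, 24 and 48 h, with an untreated negative control.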
# NCI-H1975 [5] = assay: Induction of morphological changes in human NCI-H1975 cells assessed as increase in fusiform and sickle cell type abnormal cells at 0.5 to 2 uM incubated for 48 hrs by DAPI staining based fluorescence microscopic analysis; assay type: functional; conditions: dose 0.5-2 µM
# Procedure, shortened: (§2)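 H1975 cells seeded at about 2 × 10⁵/well for 12 h, then treated. Cells fixed in 10% formaldehyde for 10 min, stained with DAPI for 10 min at room temperature and examined by fluorescence microscopy. Cell shape was also viewed under natural light.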
# NCI-H1975 [6] = assay: Induction of morphological changes in human NCI-H1975 cells assessed as chromatin shrinkage and gathering to nuclear membrane at 0.5 to 2 uM incubated for 48 hrs by DAPI staining based fluorescence microscopic analysis; assay type: functional, cell-based; conditions: dose 0.5-2 µM; procedure, shortened: as §2
# NCI-H1975 [7] = assay: Induction of morphological changes in human NCI-H1975 cells assessed as nuclear fragmentation at 0.5 to 2 uM incubated for 48 hrs under natural light by DAPI staining based fluorescence microscopic analysis; assay type: functional, cell-based; conditions: dose 0.5-2 µM; procedure, shortened: as §2
# NCI-H1975 [8] = assay: Induction of apoptosis in human NCI-H1975 cells assessed as viable cells at 0.125 uM incubated for 48 hrs by AnnexinV/FITC and propidium iodide staining based flow cytometry analysis (reference value: 94.9%); assay type: functional; conditions: read-out: Activity
# NCI-H1975 [9] = assay: Induction of apoptosis in human NCI-H1975 cells assessed as late apoptotic cells at 0.125 uM incubated for 48 hrs by AnnexinV/FITC and propidium iodide staining based flow cytometry analysis (reference value: 0.73%); assay type: functional
# NCI-H1975 [10] = assay: Induction of apoptosis in human NCI-H1975 cells assessed as necrotic cells at 0.125 uM incubated for 48 hrs by AnnexinV/FITC and propidium iodide staining based flow cytometry analysis (reference value: 2.99%); assay type: functional
# NCI-H1975 [11] = assay: Induction of apoptosis in human NCI-H1975 cells assessed as early apoptotic cells at 0.5 uM incubated for 48 hrs by AnnexinV/FITC and propidium iodide staining based flow cytometry analysis (reference value: 1.39%); assay type: functional
# NCI-H1975 [12] = assay: Induction of apoptosis in human NCI-H1975 cells assessed as late apoptotic cells at 0.5 uM incubated for 48 hrs by AnnexinV/FITC and propidium iodide staining based flow cytometry analysis (reference value: 0.73%); assay type: functional
# NCI-H1975 [13] = assay: Induction of apoptosis in human NCI-H1975 cells assessed as necrotic cells at 0.5 uM incubated for 48 hrs by AnnexinV/FITC and propidium iodide staining based flow cytometry analysis (reference value: 2.99%); assay type: functional
# NCI-H1975 [14] = assay: Induction of apoptosis in human NCI-H1975 cells assessed as late apoptotic cells at 2 uM incubated for 48 hrs by AnnexinV/FITC and propidium iodide staining based flow cytometry analysis (reference value: 0.73%); assay type: functional
# NCI-H1975 [15] = assay: Induction of apoptosis in human NCI-H1975 cells assessed as necrotic cells at 2 uM incubated for 48 hrs by AnnexinV/FITC and propidium iodide staining based flow cytometry analysis (reference value: 2.99%); assay type: functional
# NCI-H1975 [16] = assay: Induction of cell cycle arrest in human NCI-H1975 cells assessed as accumulation of cells at S phase at 0.125 uM incubated for 48 hrs by propidium iodide staining based flow cytometry analysis (reference value: 11.72%); assay type: functional
# NCI-H1975 [17] = assay: Induction of cell cycle arrest in human NCI-H1975 cells assessed as accumulation of cells at G2/M phase at 0.125 uM incubated for 48 hrs by propidium iodide staining based flow cytometry analysis (reference value: 30.23%); assay type: functional
# NCI-H1975 [18] = assay: Induction of cell cycle arrest in human NCI-H1975 cells assessed as accumulation of cells at G2/M phase at 0.5 uM incubated for 48 hrs by propidium iodide staining based flow cytometry analysis (reference value: 30.23%); assay type: functional
# NCI-H1975 [19] = assay: Induction of cell cycle arrest in human NCI-H1975 cells assessed as accumulation of cells at S phase at 2 uM incubated for 48 hrs by propidium iodide staining based flow cytometry analysis (reference value: 11.72%); assay type: functional
# [20] = AUC (0 to t) in Sprague-Dawley rat at 25 mg/kg, iv measured for 24 hrs by LC-MS/MS analysis; assay type: ADME, organism-based; design: dose 25 mg/kg, time 24 hrs; conditions: in vivo
# Procedure, shortened: (§3)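 Male Sprague-Dawley rats (200 ± 20 g), acclimatised 1 week at 25 ± 2 °C, 50-60% RH; six rats given 25 mg/kg by tail vein. Retro-orbital blood into heparin at 10, 20, 40 min and 1, 2, 3, 4, 6, 8, 12, 24 h. Plasma ethyl acetate-extracted and quantified by LC-MS/MS, transition m/z 485.3/452.3.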
# [21] = MRT (0 to t) in Sprague-Dawley rat at 25 mg/kg, iv measured for 24 hrs by LC-MS/MS analysis; assay type: ADME, organism-based; conditions: in vivo; procedure, shortened: as §3
# [22] = MRT (0 to infinity) in Sprague-Dawley rat at 25 mg/kg, iv by LC-MS/MS analysis; assay type: ADME, organism-based; conditions: in vivo; procedure, shortened: as §3
# [23] = Elimination half life in Sprague-Dawley rat at 25 mg/kg, iv measured for 24 hrs by LC-MS/MS analysis; assay type: ADME, organism-based; conditions: in vivo, read-out: beta t1/2 (converted); procedure, shortened: as §3
# [24] = Clearance in Sprague-Dawley rat at 25 mg/kg, iv measured for 24 hrs by LC-MS/MS analysis; assay type: ADME, organism-based; conditions: in vivo; procedure, shortened: as §3
# Chain of Epidermal growth factor receptor (P00533 whole entry): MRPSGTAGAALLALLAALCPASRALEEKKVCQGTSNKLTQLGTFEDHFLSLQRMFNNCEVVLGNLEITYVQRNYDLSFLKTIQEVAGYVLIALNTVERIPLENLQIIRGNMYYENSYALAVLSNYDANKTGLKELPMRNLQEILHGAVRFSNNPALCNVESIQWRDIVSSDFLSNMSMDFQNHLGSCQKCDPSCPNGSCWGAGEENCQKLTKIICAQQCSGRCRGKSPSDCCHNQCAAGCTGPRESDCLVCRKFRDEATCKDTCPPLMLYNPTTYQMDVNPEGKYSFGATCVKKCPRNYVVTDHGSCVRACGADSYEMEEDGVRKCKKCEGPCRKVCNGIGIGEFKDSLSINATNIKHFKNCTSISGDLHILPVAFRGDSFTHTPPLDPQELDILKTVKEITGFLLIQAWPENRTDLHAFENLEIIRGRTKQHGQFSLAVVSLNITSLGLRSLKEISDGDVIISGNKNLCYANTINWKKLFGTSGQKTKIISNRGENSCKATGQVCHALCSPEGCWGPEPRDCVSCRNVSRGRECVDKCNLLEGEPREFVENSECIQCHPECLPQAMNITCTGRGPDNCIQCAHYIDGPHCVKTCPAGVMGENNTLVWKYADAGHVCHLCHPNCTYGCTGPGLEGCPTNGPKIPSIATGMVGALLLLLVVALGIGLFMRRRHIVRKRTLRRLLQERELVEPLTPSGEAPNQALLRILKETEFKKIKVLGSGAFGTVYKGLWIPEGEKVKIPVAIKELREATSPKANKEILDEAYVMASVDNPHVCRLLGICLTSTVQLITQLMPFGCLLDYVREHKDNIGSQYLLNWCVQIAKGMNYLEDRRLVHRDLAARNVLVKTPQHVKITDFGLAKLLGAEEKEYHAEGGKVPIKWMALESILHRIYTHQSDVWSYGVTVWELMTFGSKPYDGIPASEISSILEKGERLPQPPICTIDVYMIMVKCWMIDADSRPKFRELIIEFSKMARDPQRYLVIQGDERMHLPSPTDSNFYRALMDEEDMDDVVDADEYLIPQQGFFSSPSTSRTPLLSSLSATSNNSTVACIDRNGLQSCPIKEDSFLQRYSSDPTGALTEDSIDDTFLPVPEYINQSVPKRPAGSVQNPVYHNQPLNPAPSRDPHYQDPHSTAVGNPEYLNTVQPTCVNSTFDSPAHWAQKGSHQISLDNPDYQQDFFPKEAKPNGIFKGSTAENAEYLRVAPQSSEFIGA
compound,measurement,setting,value
O=C(NO)c1ccccc1Nc1nc(Nc2ccc(OCCN3CCOCC3)cc2)ncc1Cl,IC50,[1],47.7 nM
same,IC50,NCI-H1975 [2],97.8 nM
same,IC50,A-431,1070 nM
same,IC50,A549,97.7 nM
same,IC50,[3],23600 nM
same,IC50,ASPC1,169 nM
same,IC50,NCI-H23,625 nM
same,IC50,L02,3050 nM
same,Activity,NCI-H1975 [4],Active
same,Activity,NCI-H1975 [5],Active
same,Activity,NCI-H1975 [6],Active
same,Activity,NCI-H1975 [7],Active
same,viability at 0.125 µM,NCI-H1975 [8],95.7%
same,Activity,NCI-H1975 [9],0.31%
same,Activity,NCI-H1975 [10],0.01%
same,Activity,NCI-H1975 [11],15.53%
same,Activity,NCI-H1975 [12],0.56%
same,Activity,NCI-H1975 [13],0.07%
same,Activity,NCI-H1975 [14],0.67%
same,Activity,NCI-H1975 [15],0.14%
same,Activity,NCI-H1975 [16],15.08%
same,Activity,NCI-H1975 [17],64.66%
same,Activity,NCI-H1975 [18],70.99%
same,Activity,NCI-H1975 [19],10.83%
same,AUC(0-t) at 24 h,[20],37600 ng·h/mL
same,MRT last at 24 h,[21],8.2 h
same,MRT inf,[22],13.1 h
same,half-life,[23],9.51 h
same,clearance,[24],9.23 mL/min/kg
